Assay results from ChEMBL document CHEMBL1124534, “Synthesis, mechanism of action, and biological evaluation of mitosenes” (1989).
In brackets after ≈: the same amount, converted by molar mass.

What was measured:
Mus musculus [1] = assay: Ability of intraperitoneally administered compound (3 mg/kg/day) to inhibit growth of human tumor xenograft GXF 97 was assessed on day 21 in nude mice; assay type: functional
In short: (§1)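 GXF 97 human gastric xenograft grown subcutaneously in nude mice for 24 days, then randomized; dosing began 1 day later as ip injections on days 1-4. Groups had 4-5 mice. Tumor length and width were measured. %T/C = median relative tumor size of treated / median relative tumor size of controls.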

Mus musculus [2] = assay: Percent T/C ([…]) for antitumor activity against P388 Leukemia in CD2 mice at fractioned dose treatment of 2 mg/kg; assay type: functional
In short: (§2)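 Mouse P388 leukemia model. Drugs were given intraperitoneally, either as a single injection or once daily for 9 consecutive days (fractioned schedule). Outcomes were median survival time in days, %T/C, and % body weight change.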

Mus musculus [3] = assay: Relative tumor size on day 28 was reported when compound (3 mg/kg/day) administered to inhibit growth of human tumor xenograft GXF 97 in nude mice; assay type: functional
In short: (§3)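 GXF 97 human gastric xenograft grown subcutaneously in nude mice for 24 days, then mice randomized; treatment began 1 day later. Fractioned ip injections on days 1-4, or single iv injection on day 1; 4-5 mice per group. Tumor size from length and width; relative tumor size (% of controls) read at day 28.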

Mus musculus [4] = assay: Percentage change in body weight [(day 6 - day 1)/ day 1] for antitumor activity against P388 Leukemia in CD2 mice at fractioned dose treatment of 2 mg/Kg; assay type: functional; in short: as §2
Mus musculus [5] = assay: Percentage change in body weight [(day 6 - day 1)/ day 1] for antitumor activity against P388 Leukemia in CD2 mice at fractioned dose treatment of 8 mg/Kg; assay type: functional; settings: in the assay text read “single dose treatment” for “fractioned dose treatment”; in short: as §2
Mus musculus [6] = assay: Percent inhibition of compound (10 mg/Kg) was evaluated in vivo for antitumor activity against MAC 13 in female NMRI mice on day 2; assay type: functional
In short: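 MAC 13 in female NMRI mice. Drugs were given in arachis oil BP by ip route on day 2 or day 29. % inhibition was derived from treated/untreated control tumor weight (volume); a negative value indicates stimulation.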

Mus musculus [7] = assay: Compound (10 mg/Kg) was evaluated in vivo for antitumor activity against MAC 16 in female NMRI mice on day 12 and ratio of tumor weight of treated to that of control was determined; assay type: functional
Mus musculus [8] = assay: Mean relative body weight change of treated / mean relative body weight change of control when compound (3 mg/kg/day) administered to inhibit growth of human tumor xenograft GXF 97 was reported at day 28 in nude mice; assay type: functional
In short: (§4)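 GXF 97 xenograft grown subcutaneously in nude mice for 24 days, then randomized; ip dosing began 1 day later, given on days 1-4, with 4-5 mice per group. Read-out is mean relative body weight change of treated divided by mean relative body weight change of controls, in %.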

Mus musculus [9] = assay: Median survival time in days for antitumor activity against P388 Leukemia in CD2 mice at single dose treatment of 8 mg/Kg
Mus musculus [10] = assay: Ability of intraperitoneally administered compound (3 mg/kg/day) to inhibit growth of human tumor xenograft GXF 97 was assessed on day 14 in nude mice; assay type: functional; in short: as §1
Mus musculus [11] = assay: Body wieght treated/body weight untreated controls of compound (10 mg/Kg) was evaluated in vivo for antitumor activity against MAC 16 in female NMRI mice on day 4; assay type: functional
Mus musculus [12] = assay: Compound (10 mg/Kg) was evaluated in vivo for antitumor activity against MAC 13 in female NMRI mice on day 2 and ratio of tumor weight of treated to that of control was determined
Mus musculus [13] = assay: Compound (10 mg/Kg) was evaluated in vivo for antitumor activity against MAC 16 in female NMRI mice on day 4 and ratio of tumor weight of treated to that of control was determined; assay type: functional
Mus musculus [14] = assay: Ability of intraperitoneally administered compound (3 mg/kg/day) to inhibit growth of human tumor xenograft GXF 97 was assessed on day 28 in nude mice; assay type: functional; in short: as §1
Mus musculus [15] = assay: Mean relative body weight change of treated / mean relative body weight change of control when compound (3 mg/kg/day) administered to inhibit growth of human tumor xenograft GXF 97 was reported at day 14 in nude mice; assay type: functional; in short: as §4
Mus musculus [16] = assay: Percentage change in body weight [(day 6 - day 1)/ day 1] for antitumor activity against P388 Leukemia in CD2 mice at fractioned dose treatment of 12 mg/kg; assay type: functional; settings: in the assay text read “single dose treatment” for “fractioned dose treatment”; in short: as §2
Mus musculus [17] = assay: Percent T/C ([…]) for antitumor activity against P388 Leukemia in CD2 mice at fractioned dose treatment of 12 mg/kg; assay type: functional; settings: in the assay text read “single dose” for “fractioned dose”; in short: as §2
Mus musculus [18] = assay: Body wieght treated/body weight untreated controls of compound (10 mg/Kg) was evaluated in vivo for antitumor activity against MAC 16 in female NMRI mice on day 12; assay type: functional
Mus musculus [19] = assay: Percent T/C ([…]) for antitumor activity against P388 Leukemia in CD2 mice at fractioned dose treatment of 8 mg/Kg; assay type: functional; settings: in the assay text read “single dose” for “fractioned dose”; in short: as §2
WiDr = assay: In vitro antitumor activity against WiDr colon carcinoma tumor cell line was determined; assay type: functional; settings: Homo sapiens, read-out: ID50 (the source's name)
In short: (§5)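 Cell growth inhibition in vitro measured by the PIT method, with mitomycin C as positive reference.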

Mus musculus [20] = assay: Mean relative body weight change of treated / mean relative body weight change of control when compound (3 mg/kg/day) administered to inhibit growth of human tumor xenograft GXF 97 was reported at day 21 in nude mice; assay type: functional; in short: as §4
L1210 = assay: In vitro antitumor activity against L1210 lymphocytic leukemia tumor cell line was determined; assay type: functional; settings: Mus musculus, read-out: ID50 (the source's name)
In short: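 Inhibition of L1210 leukemia colony formation in vitro, with mitomycin C as positive reference.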

Mus musculus [21] = assay: Median survival time in days for antitumor activity against P388 Leukemia in CD2 mice at fractioned dose treatment of 2 mg/kg; assay type: functional
In short: (§6)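 P388 leukemia-bearing mice were dosed intraperitoneally once daily for 9 consecutive days (fractioned schedule). The read-out was median survival time in days, reported alongside %T/C and % body weight change.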

A204 = assay: In vitro antitumor activity against A204 rhabdomyosarcoma tumor cell line was determined; assay type: functional; settings: Homo sapiens, read-out: ID50 (the source's name); in short: as §5
Mus musculus [22] = assay: Median survival time in days for antitumor activity against P388 Leukemia in CD2 mice at single dose treatment of 12 mg/Kg
Mus musculus [23] = assay: Ability of intraperitoneally administered compound (6 mg/kg/day) to inhibit growth of human tumor xenograft GXF 97 was assessed on day 14 in nude mice; assay type: functional; in short: as §1
Mus musculus [24] = assay: Median survival time in days for antitumor activity against P388 Leukemia in CD2 mice at fractioned dose treatment of 2.5 mg/kg; assay type: functional; in short: as §6
Mus musculus [25] = assay: Percent T/C ([…]) for antitumor activity against P388 Leukemia in CD2 mice at fractioned dose treatment of 2.5 mg/kg; assay type: functional; in short: as §2
Mus musculus [26] = assay: Percent T/C ([…]) for antitumor activity against P388 Leukemia in CD2 mice at fractioned dose treatment of 1.5 mg/Kg; assay type: functional; in short: as §2
Mus musculus [27] = assay: Percent change in body weight [(day 6 - day 1)/ day 1] when P388 Leukemic CD2 mice were treated with a compound (6 mg/kg); assay type: functional
Mus musculus [28] = assay: Body wieght treated/body weight untreated controls of compound (12.5 mg/kg) was evaluated in vivo for antitumor activity against MAC 16 in female NMRI mice on day 12; assay type: functional
Mus musculus [29] = assay: Body wieght treated/body weight untreated controls of compound (12.5 mg/kg) was evaluated in vivo for antitumor activity against MAC 16 in female NMRI mice on day 4; assay type: functional
Mus musculus [30] = assay: Mean relative body weight change of treated / mean relative body weight change of control when compound (6 mg/kg/day) administered to inhibit growth of human tumor xenograft GXF 97 was reported at day 21 in nude mice; assay type: functional; in short: as §4
Mus musculus [31] = assay: Median survival time in days for antitumor activity against P388 Leukemia in CD2 mice at fractioned dose treatment of 1.5 mg/Kg; assay type: functional; in short: as §6
Mus musculus [32] = assay: Median survival time in days for antitumor activity against P388 Leukemia in CD2 mice at a single dose treatment of 6 mg/kg; assay type: functional
In short: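 P388 leukemia-bearing mice were given one intraperitoneal injection. The read-out was median survival time in days, reported alongside %T/C and % body weight change.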

Mus musculus [33] = assay: Mean relative body weight change of treated / mean relative body weight change of control when compound (6 mg/kg/day) administered to inhibit growth of human tumor xenograft GXF 97 was reported at day 28 in nude mice; assay type: functional; in short: as §4
Mus musculus [34] = assay: Mean relative body weight change of treated / mean relative body weight change of control when compound (6 mg/kg/day) administered to inhibit growth of human tumor xenograft GXF 97 was reported at day 14 in nude mice; assay type: functional; in short: as §4
Mus musculus [35] = assay: Compound ((12.5 mg/Kg) was evaluated in vivo for antitumor activity against MAC 16 in female NMRI mice on day 4 and ratio of tumor weight of treated to that of control was determined; assay type: functional
Mus musculus [36] = assay: Compound (12.5 mg/Kg) was evaluated in vivo for antitumor activity against MAC 16 in female NMRI mice on day 12 and ratio of tumor weight of treated to that of control was determined; assay type: functional
Mus musculus [37] = assay: Ability of intraperitoneally administered compound (6 mg/kg/day) to inhibit growth of human tumor xenograft GXF 97 was assessed on day 21 in nude mice; assay type: functional; in short: as §1
Mus musculus [38] = assay: Percent T/C ([…]) for antitumor activity against P388 Leukemia in CD2 mice at a single dose treatment of 6 mg/kg; assay type: functional
In short: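 P388 leukemia mice given a single intraperitoneal injection. Median survival time (days) and body weight change were recorded. %T/C was derived from the survival of treated versus control mice.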

Mus musculus [39] = assay: Percentage change in body weight [(day 6 - day 1)/ day 1] for antitumor activity against P388 Leukemia in CD2 mice at fractioned dose treatment of 1.5 mg/Kg; assay type: functional; in short: as §2
Mus musculus [40] = assay: Ability of intraperitoneally administered compound (6 mg/kg/day) to inhibit growth of human tumor xenograft GXF 97 was assessed on day 28 in nude mice; assay type: functional; in short: as §1
Mus musculus [41] = assay: Percentage change in body weight [(day 6 - day 1)/ day 1] for antitumor activity against P388 Leukemia in CD2 mice at fractioned dose treatment of 2.5 mg/kg; assay type: functional; in short: as §2
Mus musculus [42] = assay: Relative tumor size on day 28 was reported when compound (6 mg/kg/day) administered to inhibit growth of human tumor xenograft GXF 97 in nude mice; assay type: functional; in short: as §3

## COC1=CC(=O)c2c(c(COC(C)=O)c3n2CCC3OC(C)=O)C1=O (stereo not drawn)
Mus musculus [1]
  T/C: 31.7%
Mus musculus [2]
  T/C: 109%
Mus musculus [3]
  Relative TS: 210.1%
Mus musculus [4]
  BWC: -20.9%
Mus musculus [5]
  BWC: -2%
Mus musculus [6]
  I: -52%
Mus musculus [7]
  T/C: 104%
Mus musculus [8]
  BWC: 87.1%
Mus musculus [9]
  MST: 11 days
Mus musculus [10]
  T/C: 39.3%
Mus musculus [11]
  BW: 105%
Mus musculus [12]
  T/C: 152%
Mus musculus [13]
  T/C: 99%
Mus musculus [14]
  T/C: 31.7%
Mus musculus [15]
  BWC: 89.6%
Mus musculus [16]
  BWC: -1.8%
Mus musculus [17]
  T/C: 91%
Mus musculus [18]
  BW: 81%
Mus musculus [19]
  T/C: 100%
WiDr
  IC50: 0.037 µg/mL (≈ 0.107 µM)
Mus musculus [20]
  BWC: 86.5%
L1210
  IC50: 0.495 µg/mL (≈ 1.43 µM)
Mus musculus [21]
  MST: 12 days
A204
  IC50: 0.008 µg/mL (≈ 0.023 µM)
Mus musculus [22]
  MST: 10 days

## COC1=C(C)C(=O)c2c(c(COC(C)=O)c3n2CCC3OC(C)=O)C1=O (stereo not drawn)
Mus musculus [23]
  T/C: 16.8%
Mus musculus [24]
  MST: 16.5 days
Mus musculus [25]
  T/C: 150%
Mus musculus [5]
  BWC: -7.1%
Mus musculus [6]
  I: 27%
Mus musculus [26]
  T/C: 141%
Mus musculus [9]
  MST: 9 days
Mus musculus [27]
  BWC: -4.7%
Mus musculus [28]
  BW: 78%
Mus musculus [12]
  T/C: 73%
Mus musculus [29]
  BW: 105%
Mus musculus [30]
  BWC: 73.5%
Mus musculus [31]
  MST: 15.5 days
Mus musculus [19]
  T/C: 82%
Mus musculus [32]
  MST: 13 days
WiDr
  IC50: 0.01 µg/mL (≈ 0.0277 µM)
Mus musculus [33]
  BWC: 74.1%
Mus musculus [34]
  BWC: 71%
L1210
  IC50: 0.14 µg/mL (≈ 0.387 µM)
Mus musculus [35]
  T/C: 102%
Mus musculus [36]
  T/C: 120%
Mus musculus [37]
  T/C: 5.9%
Mus musculus [38]
  T/C: 118%
Mus musculus [39]
  BWC: 8.3%
Mus musculus [40]
  T/C: 3.9%
A204
  IC50: 0.001 µg/mL (≈ 0.00277 µM)
Mus musculus [41]
  BWC: 2%
Mus musculus [42]
  Relative TS: 26.2%
